According to paper PMC5008228 (Journal of Parkinson's Disease, 2016):
Where “and” joins values, the source holds several entries; their conditions need not be identical. Identical values can stand only once. Entries after “also recorded” stand apart in the source; their conditions may differ.

Experiments:
Type in all cases: in vivo, human
PDD or DLB participants [1] = assay: Unified Parkinson's Disease Rating Scale; conditions: 300 mg oral daily; for UPDRS-I-IV score / UPDRS-III score: individual participants; for UPDRS-III score, AVG: group AVG (Screening AVG 30.6); for UPDRS-I-IV score, AVG: group AVG (Screening AVG 62.5)
homovanillic acid (HVA) = assay: HVA measurement by ELISA
PDD or DLB participants [2] = assay: Mini Mental State Examination; conditions: for MMSE score: individual participants; for Average increase in MMSE: six months (24-week) compared to baseline
PDD or DLB participants [3] = assay: Scales for Outcomes in Parkinson's disease-Cognition; conditions: for SCOPA-Cog (**/43) score: individual participants; for Average increase in SCOPA-Cog: six months compared to baseline
total tau = assay: Neurodegenerative disease magnetic bead panel, total tau and p-tau181
PDD or DLB participants [4] = assay: Safety and tolerability, adverse events
Aβ42 = assay: Neurodegenerative disease magnetic bead panel, Aβ42; conditions: 150 mg group
PDD or DLB participants [5] = assay: Laboratory blood chemistry; conditions: 150 mg group
Procedure, shortened: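 PDD or DLB participants (n = 5 at 150 mg, n = 7 at 300 mg) took oral doses daily for 24 weeks. Blood chemistry (lipids, phosphate, bilirubin, electrolytes, lipase, α-amylase, ALT, AST) plus CBC with differential were drawn every two weeks for the first two months, then monthly. EKGs and physical/neurological exams were done at the same visits.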

PDD or DLB participants [6] = assay: QTc interval by EKG; conditions: returned to normal range in subsequent visits

Structure (SMILES): Cc1cn(-c2cc(NC(=O)c3ccc(C)c(Nc4nccc(-c5cccnc5)n4)c3)cc(C(F)(F)F)c2)cn1 [Nilotinib]
- UPDRS-I-IV score (PDD or DLB participants [1]; Week-16): 33 and 46 and 17 and 49 and 113 and 95
- UPDRS-III score (PDD or DLB participants [1]; Week-16): 13 and 16 and 6 and 21 and 67 and 44
- UPDRS-III score, AVG (PDD or DLB participants [1]; Week-20): 26.8
- UPDRS-I-IV score, AVG (PDD or DLB participants [1]; Week-20): 55.3
- UPDRS-I-IV score (PDD or DLB participants [1]; Week-20): 23 and 41 and 16 and 54 and 106 and 92
- UPDRS-III score (PDD or DLB participants [1]; Week-20): 7 and 16 and 21 and 69 and 41
- UPDRS-III score, AVG (PDD or DLB participants [1]; Week-24): 27
- UPDRS-I-IV score, AVG (PDD or DLB participants [1]; Week-24): 51.6
- UPDRS-I-IV score (PDD or DLB participants [1]; Week-24): 20 and 28 and 15 and 45 and 107 and 95
- UPDRS-III score (PDD or DLB participants [1]; Week-24): 9 and 12 and 6 and 21 and 70 and 44
- Average decrease in UPDRS-III (motor) (PDD or DLB participants [1]; week 24 compared to baseline): 3.6 points
- CSF homovanillic acid (HVA) vs baseline (homovanillic acid (HVA); 150 mg group, 2 months, t-test): significantly increased
- CSF homovanillic acid (HVA) vs baseline (homovanillic acid (HVA); 150 mg group, 6 months): remained elevated (non-significant)
- CSF homovanillic acid (HVA) vs baseline (homovanillic acid (HVA); 300 mg group, 6 months): significantly increased
- MMSE score, AVG (PDD or DLB participants [2]; 300 ng (sub-heading as printed) oral daily, Week-4, group AVG (Screening AVG 17)): 20.3
- MMSE score (PDD or DLB participants [2]; 300 ng (sub-heading as printed) oral daily, Week-4): 27 and 28 and 24 and 5 and 10
- MMSE score, AVG (PDD or DLB participants [2]; 300 ng (sub-heading as printed) oral daily, Week-8, group AVG (Screening AVG 17)): 18.1
- MMSE score (PDD or DLB participants [2]; 300 ng (sub-heading as printed) oral daily, Week-8): 28 and 23 and 24 and 2 and 8
- MMSE score (PDD or DLB participants [2]; 300 ng (sub-heading as printed) oral daily, Week-12): 29 and 26 and 25 and 28 and 1 and 6
- MMSE score (PDD or DLB participants [2]; 300 ng (sub-heading as printed) oral daily, Week-16): 27 and 29 and 25 and 14 and 6 and 12
- MMSE score (PDD or DLB participants [2]; 300 ng (sub-heading as printed) oral daily, Week-20): 26 and 30 and 25 and 24 and 2 and 6
- MMSE score (PDD or DLB participants [2]; 300 ng (sub-heading as printed) oral daily, Week-24): 28 and 30 and 25 and 26 and 5 and 9
- MMSE score, AVG (PDD or DLB participants [2]; 150 mg oral daily, Week-4, group AVG (Screening AVG 15.4)): 17.4
- MMSE score (PDD or DLB participants [2]; 150 mg oral daily, Week-4): 20 and 0 and 11 and 28
- MMSE score, AVG (PDD or DLB participants [2]; 150 mg oral daily, Week-8, group AVG (Screening AVG 15.4)): 18
- MMSE score (PDD or DLB participants [2]; 150 mg oral daily, Week-8): 22 and 1 and 11 and 29 and 27
- MMSE score, AVG (PDD or DLB participants [2]; 150 mg oral daily, Week-12, group AVG (Screening AVG 15.4)): 18
- MMSE score (PDD or DLB participants [2]; 150 mg oral daily, Week-12): 21 and 1 and 11 and 29 and 28
- MMSE score, AVG (PDD or DLB participants [2]; 150 mg oral daily, Week-16, group AVG (Screening AVG 15.4)): 18.6
- MMSE score (PDD or DLB participants [2]; 150 mg oral daily, Week-16): 26 and 1 and 8 and 30 and 28
- MMSE score, AVG (PDD or DLB participants [2]; 150 mg oral daily, Week-20, group AVG (Screening AVG 15.4)): 18.4
- MMSE score (PDD or DLB participants [2]; 150 mg oral daily, Week-20): 26 and 1 and 10 and 30 and 25
- MMSE score, AVG (PDD or DLB participants [2]; 150 mg oral daily, Week-24, group AVG (Screening AVG 15.4)): 19.25
- MMSE score (PDD or DLB participants [2]; 150 mg oral daily, Week-24): 23 and 2 and 29
- Average increase in MMSE (PDD or DLB participants [2]; 150 mg oral daily): 3.85 points
- Average increase in MMSE (PDD or DLB participants [2]; 300 mg oral daily): 3.5 points
- SCOPA-Cog (**/43) score, AVG (PDD or DLB participants [3]; 150 mg oral daily, Week-8, group AVG (Screening AVG 9.4)): 10
- SCOPA-Cog (**/43) score (PDD or DLB participants [3]; 150 mg oral daily, Week-8): 5 and 0 and 4 and 23 and 18
- SCOPA-Cog (**/43) score, AVG (PDD or DLB participants [3]; 150 mg oral daily, Week-20, group AVG (Screening AVG 9.4)): 9.6
- SCOPA-Cog (**/43) score (PDD or DLB participants [3]; 150 mg oral daily, Week-20): 3 and 1 and 0 and 26 and 18
- SCOPA-Cog (**/43) score, AVG (PDD or DLB participants [3]; 150 mg oral daily, Week-24, group AVG (Screening AVG 9.4)): 11.25
- SCOPA-Cog (**/43) score (PDD or DLB participants [3]; 150 mg oral daily, Week-24): 4 and 0 and 23 and 18
- Average increase in SCOPA-Cog (PDD or DLB participants [3]; 150 mg oral daily): 1.85 points
- SCOPA-Cog (**/43) score, AVG (PDD or DLB participants [3]; 300 mg oral daily, Week-8, group AVG (Screening AVG 10.33)): 12.17
- SCOPA-Cog (**/43) score (PDD or DLB participants [3]; 300 mg oral daily, Week-8): 22 and 30 and 11 and 9 and 0 and 1
- SCOPA-Cog (**/43) score, AVG (PDD or DLB participants [3]; 300 mg oral daily, Week-20, group AVG (Screening AVG 10.33)): 13.3
- SCOPA-Cog (**/43) score (PDD or DLB participants [3]; 300 mg oral daily, Week-20): 21 and 30 and 19 and 10 and 0
- SCOPA-Cog (**/43) score, AVG (PDD or DLB participants [3]; 300 mg oral daily, Week-24, group AVG (Screening AVG 10.33)): 12.33
- SCOPA-Cog (**/43) score (PDD or DLB participants [3]; 300 mg oral daily, Week-24): 22 and 31 and 10 and 0 and 1
- Average increase in SCOPA-Cog (PDD or DLB participants [3]; 300 mg oral daily): 2 points
- CSF total tau vs baseline (total tau; 150 mg group, 2 months): significantly reduced
- CSF total tau vs baseline (total tau; 300 mg group, 6 months): significantly reduced
- Serious adverse events (one participant each) (PDD or DLB participants [4]; 150 mg group, n = 5): hospitalized with pneumonia and UTI
- Serious adverse events (one participant each) (PDD or DLB participants [4]; 300 mg group, n = 7): withdrawn at week 4 and diagnosed with myocardial infarct and left bundle block; also recorded: hospitalized with urinary tract infection (UTI)
- Safety and tolerability (PDD or DLB participants [4]; once daily oral 150 mg or 300 mg, subjects with PDD or DLB): may be safe and tolerated
- CSF Aβ42 (Aβ42): No changes
- AEs below normal range of alanine aminotransferase (ALT) level (<100%) (PDD or DLB participants [5]): three
- QTc finding in participant NIL 8 (PDD or DLB participants [6]; 150 mg group): slight QTc prolongation >450 ms at week 8
- QTc finding in participant NIL 15 (PDD or DLB participants [6]; 300 mg group): two episodes of QTc prolongation >450 ms at week 2 and week 8
